The values that follow come from publication PMC7558257 (Acta Pharmaceutica Sinica. B, 2020).

Some results are limits rather than exact numbers.

For one series, the system named is ICR mice. The experiment in a line: Acute toxicity study in mice. The format is in vivo.
Series [1] can be described thus: In vivo single dose PK study in rats. As to conditions: male, Sprague-Dawley, rat, plasma. A digest of the protocol:
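Male Sprague–Dawley rats (n = 3 per route) received the test compound at 1 mg/kg i.v. or 10 mg/kg p.o. Heparinized blood was sampled at 5, 15 and 30 min and at 1, 2, 4, 8 and 24 h. Levels were quantified by LC/MS/MS, with noncompartmental PK analysis. For i.v., Cmax was taken as C0.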

Series [2] deals with Human dihydroorotate dehydrogenase (DHODH) (Homo sapiens, UniProt Q02127). Nature of the series: In vitro DHODH enzyme inhibition assay. The format is biochemical. As to conditions: read-out: Inhibition (%) at 10 μmol/L.
Chain of Human dihydroorotate dehydrogenase (DHODH) (Q02127 whole entry): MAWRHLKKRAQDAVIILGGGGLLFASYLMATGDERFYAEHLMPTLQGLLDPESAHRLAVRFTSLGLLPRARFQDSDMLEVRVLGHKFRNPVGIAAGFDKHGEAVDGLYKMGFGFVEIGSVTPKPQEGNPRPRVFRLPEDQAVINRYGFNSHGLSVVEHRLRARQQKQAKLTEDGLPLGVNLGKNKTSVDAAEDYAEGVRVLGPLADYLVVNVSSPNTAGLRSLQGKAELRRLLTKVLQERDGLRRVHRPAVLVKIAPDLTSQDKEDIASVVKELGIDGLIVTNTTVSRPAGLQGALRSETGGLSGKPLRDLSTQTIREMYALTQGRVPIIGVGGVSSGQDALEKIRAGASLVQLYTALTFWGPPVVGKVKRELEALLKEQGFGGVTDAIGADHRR
The subject of series [3] is collagen-induced arthritis (CIA) in Wistar rats. The experiment in a line: Collagen-induced arthritis. Type of series: in vivo. As to conditions: for arthritis score (stabilized, lastly): scale 0-4, model group around 2.3. The gist of the method: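 Adult male Wistar rats (130–150 g) were immunized with emulsified bovine type II collagen on Days 1 and 7. Dosing was oral, once daily for 28 days, with 0.5% CMC-Na vehicle. Arthritis was scored 0–4 daily, blinded. Body weight was taken every 3 days, plus hind-paw volume and terminal joint histopathology. Data are mean ± SEM.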

For orientation: AUC means the area under the concentration-time curve, a measure of exposure. A low value points to low exposure. The Cmax is the maximum level reached in the sampled fluid or tissue. Usually Vd stands for a proportionality between amount in the body and measured concentration, not a real space. A word on the clearance: it is the volume of plasma or blood freed of the substance per unit of time. Read a low clearance as inefficient removal. What is called half-life is the time needed for the level to fall by half in the phase considered. Broadly, the bioavailability is the share of a dose that reaches the circulation, judged against a reference dose that is usually intravenous. A lower bioavailability goes with little systemic uptake. In general, Tmax refers to the time at which the peak concentration occurs.

As to `C/C(=C\c1ccc2ccccc2c1Cl)C(=O)Nc1ccc(F)cc1C(=O)O` [Compound 54], in the series on ICR mice (single intragastric dose 300 and 500 mg/kg, 14 days observation, n = 3), the behavior and mortality entry is recorded as “No obvious abnormal in behaviors or mortality”. For the same molecule, the “morphological examination of liver and kidney” value in the series with ICR mice (single intragastric dose 300 and 500 mg/kg, day 14) is reported as “did not find remarkable injury”. In addition, the “body weight change compared to control group” value in the series with ICR mice (single intragastric dose 300 and 500 mg/kg, end of experiment (day 14)) is on record as “no significant change in body weight”. Besides, in the series on ICR mice (single intragastric dose, mice), the tolerated dose is recorded as not below 500 mg/kg. In series [1] (iv, 1 mg/kg), the AUC was found to be 381 µg·h/mL, the Cmax is 31.5 µg/mL, the Vd amounted to 0.069 L/kg and the clearance was 2.6 mL/h/kg. In series [1] (iv, 1 mg/kg), this molecule had a half-life of 18.1 h. In series [1] (oral, 10 mg/kg), the bioavailability was determined as 67.1%. In series [1] (po, 10 mg/kg), the AUC was 2560 µg·h/mL, the Cmax was 77.8 µg/mL, the Tmax is 4.67 h and the half-life is 21.5 h. Moreover, the inhibition at 10 µM in series [2] turned out to be 98.7%. Also, the “arthritis score (stabilized, lastly)” value in series [3] (10 mg/kg orally once a day for 28 days) was “around 1”. Also, the “arthritis score (stabilized, lastly)” value in series [3] (30 mg/kg orally once a day for 28 days) was approximately 0.6. Further, the “histopathological symptoms of arthritis in ankle joints (H&E)” value in series [3] (54 at 10 and 30 mg/kg, after four weeks of therapy, dose-dependent) was “significantly alleviated”. Moreover, the “volumes of paws in CIA rats compared to model rats” value in series [3] (orally once a day for 28 days, methotrexate 0.3 mg/kg, 54 at 10 and 30 mg/kg) was “significantly decreased”.
